Assay: Toxicity liver stage against HepG2, at 10uM
Format: cell-based
Design: test concentration 10 uM, cell line HepG2-A16-CD81EGFP
Settings: human, HepG2-A16-CD81EGFP cells; read-out: INHIBITION
Procedure, shortened: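 Uninfected HepG2-A16-CD81EGFP cells, 3 × 10^3 per well, 1536-well, plated on prespotted compound at 10 μM final, parasite-free screening media added to match infected plates; puromycin 10 μM positive, DMSO 0.5% negative; run in parallel with 48 h PbLuc assay at 37 °C, 5% CO2; viability by CellTiter-Glo luminescence, normalized to controls.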

SMILES | cytotoxicity at 10 µM [%]
CCCNC(=O)COc1cccc(-c2nc(C(C)C)no2)c1 | -77.9
CCOC(=O)CN1CCC2(CC1)CC(=O)c1ccc3ccccc3c1O2 | 3.33
COC(=O)N1CC[C@@]2(C1)[C@H](OC)CN(c1ccccc1)S2(=O)=O | 5.78
COc1cccc(-c2nc(C)c(C(=O)NCCC(=O)O)s2)c1 | 8.69
O=C(CCc1nc2cc(Br)cnc2[nH]1)NCCCN1CCOCC1 | -2.67
CCCS(=O)(=O)c1ccc(N2CCN(Cc3ccccc3)CC2)nn1 | -5.93
O=C(NCC(O)(c1cccs1)C1CC1)NC1CCCCC1 (centres undefined) | -2.25
Cc1noc(C)c1S(=O)(=O)NCC(C)(O)c1ccc2c(c1)OCO2 (centres undefined) | 0.331
O=C(Nc1cccnc1)C1CCN(c2cc(-n3ccnc3)ncn2)CC1 | -3.3
O=C(NCCNc1cc(-n2cccc2)ncn1)c1cccs1 | -2.56
CCOCC(=O)NCCC(O)c1ccoc1 (centres undefined) | -4.59
CNC(=O)CS(=O)(=O)C1CCN(S(=O)(=O)c2cccc(C(C)=O)c2)CC1 | 5.85
COCCN1C(=O)C2(CCC(C(=O)Nc3ccc(C)cc3)CC2)N=C1C (centres undefined) | 12.3
CCNC(=O)CC1CC2(CCN(C(C)=O)CC2)c2cc(F)ccc21 (centres undefined) | 6.83
CCN(CC)[C@H]1COC[C@@H]2CN(Cc3cnn(C)c3)C[C@@H]21 | 11.5
Cc1cc(CN2C[C@@H]3COC[C@]3(COCC(=O)N(C)C)C2)no1 | 1.44
COc1ccc(NC(=O)CSc2nncn2-n2cccc2)c(OC)c1 | -2.74
CC(C)CN1CCC2(CCN(C(=O)c3ccc(F)cc3)CC2)C1=O | 8.06
Cc1ccc(CN2CCC3(CC(C(=O)NCC4CC4)=NO3)C2)cc1C (centres undefined) | 3.84
CCn1c(SCC(N)=O)nnc1C(C)NC(=O)c1ccc(Cl)cc1 (centres undefined) | -36.4
CCn1ncc(Nc2[nH]cnc3nncc2-3)c1C | 7.29
c1cnnc(N[C@@H]2CC[C@@H]3CN(Cc4c[nH]c5ccccc45)C[C@@H]32)c1 | 3.33

SMILES | cytotoxicity at 10 µM [%]
Cc1cc(-c2cncnc2)nc(C2CCCN2S(C)(=O)=O)n1 (centres undefined) | -6.21
Cc1noc(C)c1-c1ccc(C2CCCN2C(=O)c2cccnn2)nc1 (centres undefined) | -18.9
Cc1cccc(C(=O)N2CCCC[C@]3(C)NC(=O)CCC[C@H]23)n1 | -21.3
O=C(NC1CC1)C1(Cc2cc(-c3ccc(F)cc3F)no2)CCOCC1 | 11
Cc1nc(O)c2nnn(C[C@H]3CCCN3C(=O)c3cccs3)c2n1 | -25.6
CNc1cc(C2CCCN2Cc2ccccc2C(=O)O)ccn1 (centres undefined) | -5.28
Cc1ccccc1C(C#N)NC(=O)CCCOc1cccnc1 (centres undefined) | -0.398
Cc1nnc(CN2CCCCC2c2nc(-c3ccccc3)no2)s1 (centres undefined) | -48.5
CC1CCCN(C(=O)c2cn(-c3ccc(C(F)(F)F)cn3)nn2)C1 (centres undefined) | -51.3
CN1CCN(C(=O)c2cccs2)Cc2ccccc21 | -43.9
CN1CCN(CCNC(=O)c2sccc2C2CC2)CC1 | -149
O=C(CCSc1ccccc1F)N1CCN(c2cnccn2)CC1 | -51.7
Cc1nc(-c2ccc(CC(=O)N3CCN(C(=O)C(C)C)CC3)cc2)cs1 | 12.8
Cc1cc(C)nc(NC2CC(=O)N(C(C)(C)C)C2)n1 (centres undefined) | -5.81
COC(=O)c1ccc(N2CCN(C(=O)C3CC3)C(C)C2)cc1 (centres undefined) | -1.07
c1ncc2c(n1)CN(Cc1cn3ccsc3n1)CC2 | 11.3
c1ccc(N2CCC(NCc3cccc4cn[nH]c34)C2)cc1 (centres undefined) | 13.6
O=C(c1ccc(-n2ccnc2)cc1)N1CCCC1 | -7.55
CC(C)c1n[nH]c(C2CN(C(=O)COCC(F)(F)F)CCO2)n1 (centres undefined) | -10.3
Cc1nc(C)n(CC2CCCCN2CCCO)n1 (centres undefined) | 4.37
O=C(CN1CCc2ccccc21)NCc1ccc(Cl)cc1 | 12.4
O=C(Cc1ccc2c(c1)CCO2)N1CCCC1Cn1cccn1 (centres undefined) | -149

SMILES | cytotoxicity at 10 µM [%]
CCOC(C)c1noc(CN2CCNCC2)n1 (centres undefined) | 1.03
CN(C)c1cccc(C(=O)Nc2cn(C)c(=O)n(C)c2=O)c1 | 3.34
COc1ccc(CNC(=O)NCCc2nc(C)c(C)s2)cn1 | -0.0813
COc1ncccc1C(=O)N1CCCC1c1c(C)n[nH]c1C (centres undefined) | 10.7
CC(C)N(C)S(=O)(=O)N1CCCC1C(=O)N1CCSCC1 (centres undefined) | -16.5
CC(c1nnc(-c2ccccc2)o1)N1CCC(Nc2ccccc2)CC1 (centres undefined) | 5.1
Cc1ccc(CNCc2nnc3n2CCCC3C(F)(F)F)s1 (centres undefined) | 20.7
Cc1n[nH]c(C2CN(C(=O)c3cc(Cl)c[nH]3)CCO2)n1 (centres undefined) | 3.95
CC(O)CN1CCC(CNCc2ccc(S(C)(=O)=O)cc2)CC1 (centres undefined) | -21.4
CC(C)Cn1c2c(ccc1=O)CC(NC(=O)c1ccsc1)CC2 (centres undefined) | -109
COC[C@@]12CCC[C@@H]1CN(C(=O)Cc1ccco1)C2 | -102
Cc1occc1C(=O)N1CCC2(CC1)C(c1cnn(C)c1)CC(=O)N2C (centres undefined) | 5.66
O=c1cc(Cn2cncn2)nc2n1CCCN(CC1CC1)C2 | -2.65
Cc1ncc(CN2CCN(C(=O)N(C)C)[C@@H]3CS(=O)(=O)C[C@@H]32)cn1 | 7.86
Cc1cc(-c2c(C)c(-c3cnn(C)c3)nc(N)c2C#N)oc1C | -93.5
CCCOC(=O)N1CCCC(c2nnc(CN3CCOCC3)n2C)C1 (centres undefined) | 2.19
CC(Nc1nc(-c2ccccc2)nc2c1CCNCC2)c1cccnc1 (centres undefined) | -0.587
CCc1ccc(CN2CCN(C)C3(CCC(=O)N(CC4CC4)CC3)C2)o1 (centres undefined) | -2.77
CCc1cc(NCCC(F)(F)F)nc(N2CCOCC2)n1 | -4.65
COc1ccccc1S(=O)(=O)N1CCC2(CC1)[C@H](O)C[C@@H]2O | 9.12
CC(c1ccon1)N(C)C(=O)C1CCN(C2CCCCC2)CC1 (centres undefined) | -20.2
CC(C)(O)CCc1cccc(C(=O)NCCC2=CSC3=NCCCN23)c1 | 9.17

SMILES | cytotoxicity at 10 µM [%]
CCC(CO)N(Cc1ccccn1)C(=O)c1ccc(CSC)o1 (centres undefined) | -5.06
CC(=O)N1CCc2c(nc(N(C)C)nc2N(C)CCO)C1 | -2.48
Fc1ccc(N2CCN(CCCc3cn[nH]c3)CC2)cc1 | -144
Cc1nc[nH]c1-c1c(-c2ccccc2)ncn1C1CCNC1 (centres undefined) | -52.4
CC(C)Cc1cc(C(=O)N2CCC(C(=O)N3CCOCC3)CC2)on1 | -8.61
CCCc1nnc2sc(C3CCN(CCOC)CC3)nn12 | 6.76
CCc1[nH]c2c(CNC(=O)C3CCCN(C)C3)cc(C)cc2c1C (centres undefined) | -15.6
CC(C)n1ccnc1C1CCCN(c2cc(C(=O)NC3CC3)ccn2)C1 (centres undefined) | -0.352
Cc1csc2c(N3CCC(NCCCc4cnn(C)c4)CC3)ncnc12 | 0.301
C1CCC(c2nc3c(c(N4CC(N5CCOCC5)C4)n2)CCNCC3)C1 | -10.2
CC(C)N1CCOC(CC(=O)N2CC(c3ccncc3)C2)C1 (centres undefined) | 7.44
N[C@H]1CN(C(=O)c2ccccc2Oc2ccccc2)C[C@@H]1C1CC1 | -0.948
O=C(CCCn1cnnn1)N1CCC(c2ccncc2)CC1 | -4.8
Cc1nc[nH]c1CN1CCCC(CNC(=O)c2ccc(N)nc2)C1 (centres undefined) | 1.56
CCNC(=O)N1C[C@@H](NC(C)=O)[C@H](c2ccc(C)o2)C1 | -8.82
Cc1ccccc1CCC1CCCN(Cc2c(C)[nH]c(=O)[nH]c2=O)C1 (centres undefined) | 5
c1nc2c(c(NCCCn3cncn3)n1)CCN(CC1CCOC1)CC2 (centres undefined) | -10.6
Cc1ccc(C)c(OC(C)C(=O)Nc2cccnc2)c1 (centres undefined) | 7.39
CCN(Cc1ccoc1)Cc1nc(COC)no1 | -0.566
CNc1ncc(C(=O)N2CCCC(CO)(CCCOC)C2)cn1 (centres undefined) | -44.4
C/C=C(\C)CN(CCN1CCOCC1)Cc1ccco1 | 11.1
CCOC(=O)N1CCN(C(=O)C(CC)n2cccn2)CC1 (centres undefined) | -0.193

SMILES | cytotoxicity at 10 µM [%]
COc1ncccc1NC(=O)N(C1CC1)C(C)C(C)C (centres undefined) | 8.42
Cn1cc(NC(=O)N2CCC(OCc3ccccc3)CC2)ccc1=O | -5.75
COc1ccccc1OCCNCc1c(C(C)C)nn(C)c1N(C)C | -12.8
COc1cc(CNCCc2cnn(C)c2)cc(OC)c1OC | -9.51
O=C(c1ccc(NC2CC2)nc1)N1CCCC(n2ccnc2)C1 (centres undefined) | -3.81
COc1ccccc1OCC(=O)NS(=O)(=O)c1ccc(Cl)s1 | -4.93
Cc1ccc(C(=O)NC2CCN(C(=O)Nc3ccncc3)CC2)o1 | 1.48
CN(C(=O)c1cccc(Cl)c1)C1CCN(c2ccccn2)CC1 | -8.8
Cc1nc(CN(C)C2CCN(Cc3ccc4c(c3)CCC4)C2)no1 (centres undefined) | -18.2
O=C(c1cc2c(s1)CCC2)N1CCCCC1Cn1cccn1 (centres undefined) | -4.86
Cn1ccc(C(=O)N2CCN(c3ncccn3)CC2)cc1=O | -11.6
Cn1ccnc1C(=O)N1C[C@@H]2CCN(c3cnccn3)C[C@@H]2C1 | -97
O=C1COC2(COCCN(c3ccccn3)C2)CN1c1cccc(F)c1 (centres undefined) | -103
CCN1C[C@@H]2CN(C(=O)NCc3ccccc3)CCC[C@]2(C(=O)O)C1 | 3.47
Cc1cnc(N2C[C@H]3CN(Cc4csc(C)n4)C(=O)[C@H]3C2)nc1 | 12
CO[C@H]1CN(CC2CC2)[C@@H]2CCCO[C@H]12 | -118
CCOC1COC2(CCN(Cc3cccc(F)c3)CC2)C1 (centres undefined) | 5.47
O=C(Nc1cccnc1)[C@H]1CN(Cc2ccco2)C[C@H]2OCC[C@@H]12 | -114
CN1CC2(CCN(C(=O)c3cccnc3)CC2)c2cccc(F)c21 | 6.17
CCOc1ccc(CN2CC[C@@H]3CC[C@H](C2)N3)cc1CO | 5.99
CN(C)S(=O)(=O)N1C[C@H]2CC[C@@H](C1)N(Cc1ccc3[nH]ccc3c1)C2 | 3.07
